Bioassay records: PubChem BioAssay, several laboratories
Wee1 stabilizer: inhibitors of human Wee1 degradation; HeLa Luc-Wee1K328M stability, luciferase luminescence; 100% = proteasome inhibitor MG132 effect; P30291; reporter increase, % at 5 µM; hit rate 1.2% among 220,000;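 active = activation above the mean of all tested compounds plus 3 SD, set per screening run, cut at about 8.8% in these data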;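 also: cells exposed to compound for 20 h before luminescence read; 0% = DMSO alone and 100% = MG132 at 30 µM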
Target sequence (P30291 whole entry K328M): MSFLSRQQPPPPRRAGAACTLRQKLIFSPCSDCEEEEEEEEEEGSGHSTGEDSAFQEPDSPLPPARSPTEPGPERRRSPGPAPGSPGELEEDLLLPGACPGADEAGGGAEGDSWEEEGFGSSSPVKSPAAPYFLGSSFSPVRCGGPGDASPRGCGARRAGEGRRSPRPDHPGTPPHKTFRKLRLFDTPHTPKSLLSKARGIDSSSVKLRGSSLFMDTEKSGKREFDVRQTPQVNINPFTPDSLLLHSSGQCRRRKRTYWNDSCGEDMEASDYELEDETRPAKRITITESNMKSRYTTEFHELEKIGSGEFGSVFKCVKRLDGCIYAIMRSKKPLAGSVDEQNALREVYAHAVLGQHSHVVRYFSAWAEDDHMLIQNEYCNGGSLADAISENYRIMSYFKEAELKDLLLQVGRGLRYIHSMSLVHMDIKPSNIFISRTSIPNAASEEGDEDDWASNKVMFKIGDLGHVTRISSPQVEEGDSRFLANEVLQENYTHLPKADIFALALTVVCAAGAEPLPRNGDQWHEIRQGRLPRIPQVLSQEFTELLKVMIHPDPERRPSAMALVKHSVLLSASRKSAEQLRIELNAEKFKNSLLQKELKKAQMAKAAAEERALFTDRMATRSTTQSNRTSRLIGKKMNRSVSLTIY
FXIa inh 1536: factor XIa (human) inhibition; inhibition, % at 5 µM; hit rate 0.14% among 220,000; P03951; purified FXIa, Boc-Glu-Ala-Arg-AMC fluorogenic substrate; AID 798;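 active = inhibition of at least 40%; inactive = inhibition below 40%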;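 also: fluorescence of freed AMC excited at 355 nm; 0% = enzyme without compound and 100% = no enzyme blank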
thrombin 1536: thrombin (human) inhibition; inhibition, % at 5 µM; P00734; hit rate 0.26% among 220,000; alpha-thrombin, Boc-VPR-AMC fluorogenic substrate cleavage;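 active = inhibition at or above 40%; inactive = inhibition below 40%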;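 also: 0% = enzyme with no compound and 100% = wells without enzyme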
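Material: human alpha-thrombin protein; Also added: Boc-VPR-AMC substrate, 15 µM final; Timing: enzyme reaction carried out at room temperature; Signal: fluorescence, ex 355 nm, em 460 nm; Measure: % inhibition of thrombin; Controls: enzyme without compound as high, wells lacking enzyme as low.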
FXIIa inh 1536: inhibitors of human coagulation factor XIIa; inhibition, % at 5 µM; hit rate 0.3% among 220,000; purified FXIIa, Boc-QGR-AMC fluorogenic substrate, 2 h; P00748; in the data active = inhibition above about 40%;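 also: 0% = enzyme with no compound and 100% = blank without enzyme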
Platelet DG rel: platelet dense granule release activity. inhibition, %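 (compounds screened at 7.5 µM in platelet-rich plasma)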. human platelet-rich plasma, SFLLRN dense granule ATP release, luminescence. AID 1663. hit rate 0.22% among 300,000;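 active = mean replicate score, as percent of positive control, at or above 50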
KLK5 inh: inhibitors of human kallikrein 5 | Q9Y337 | recombinant hK5, fluorogenic AMC substrate cleavage | inhibition, % at 5 µM | hit rate 0.59% among 210,000 | AID 873;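 active = inhibition of 40% or more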;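 also: 0% = enzyme controls without compound and 100% = no-enzyme blanks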
Numbers without * were called inactive; . = not tested or not shown. Sampled rows, rich in hits. Any-hit rate of the full collection: about 1.8%.

SMILES	Wee1 stabilizer	FXIa inh 1536	thrombin 1536	FXIIa inh 1536	Platelet DG rel	KLK5 inh
Cc1cc(C)c(C)c(S(=O)(=O)ON2C(=O)c3ccccc3C2=O)c1C	1	72*	18	53*	-3	12
O=[N+]([O-])c1cccc(-c2cc3cccc[n+]3cc2-c2cccc([N+](=O)[O-])c2)c1	2	9	32	15	-1	46*
O=C(/C=C/Nc1ccc(F)cc1)c1ccc(Br)cc1	9.4*	2	-3	10	6	.
Cc1ccc(C)c(OCC(=O)Nc2ccncc2)c1	.	.	.	.	14	.
Cc1cc(NC(=O)COC(=O)CCNS(=O)(=O)c2c(Cl)cccc2Cl)no1	-3	16	2	8	0	18
Cn1c(C(=O)N2CCN(c3ncccn3)CC2)cc2c(=O)n(C)c3ccccc3c21	-1	4	0	32	2	46*
CCCc1c(C(=O)N/N=C/C(C)=C/c2ccco2)nnn1-c1nonc1N	.	.	.	.	11	.
COC(=O)c1ccccc1NC(=O)CSc1nccc(C)n1	10*	1	-11	4	1	-1
NC(=O)Cn1c(=O)n(C2CCCCC2)c(=O)c2c3c(sc21)CCCCC3	-2	3	-4	10	9	-5
O=C(CCc1nc2ccccc2s1)OCC(=O)c1ccc[nH]1	1	-6	-2	2	-16	-5
COCCCNC(=O)C(F)(F)C(F)(F)C(=O)NCCCOC	0	19	9	27	-7	122*
COc1ccc(C(=O)/C=C/NCc2ccc(F)cc2)cc1OC	1	17	5	31	8	62*
COc1cc2c(cc1OC)C(C)N(S(=O)(=O)c1cn(C)c(C)n1)CC2 (stereo not drawn)	-4	-5	-4	3	-5	-10
CC(=O)Nc1ccc(NC(=O)CSc2ncc(C(=O)Nc3ccccc3)c(=O)n2C)cc1	.	.	.	.	-3	.
O=C1CN(C(=O)COC(=O)c2cc(S(=O)(=O)N3CCOCC3)ccc2Cl)c2ccccc2N1	7	2	2	15	-1	6
COc1ccc(/C=N/N(C)c2cc(=O)n(C)c(=O)[nH]2)cc1OC	4	1	-7	7	74*	5
O=C1CCN(Cc2ccc(Br)cc2)CCN1[C@H](CO)Cc1ccccc1	.	.	.	.	-1	.
O=C(NCCC(c1ccccc1)c1ccccc1)c1cnc2sccn2c1=O	11*	18	.	9	3	8
CC(C)c1ccc(NC(=O)C2CCN(S(C)(=O)=O)CC2)cc1	-1	3	-3	15	-20	6
CC12COC3(C(=O)Nc4ccccc4)CC1CCC32C (stereo not drawn)	-1	-4	-9	0	-28	-3
O=C(O)c1ccc(N/N=C/c2ccc3c(c2)OCO3)cc1	-6	-1	-3	9	86*	-2
CCCC(=O)Nc1nc2ccc(NC(=O)c3ccc(Br)o3)cc2s1	9.5*	4	2	10	-24	3
CCN(c1ccc(C)c(C)c1)S(=O)(=O)c1c(C)[nH]c(=O)[nH]c1=O	-4	1	1	10	2	2
Cc1ccc(C(=O)NCCN2CCNC2=O)cc1	5	24	19	47*	5	44*
C=C(C)CC1N(c2cccc(OC)c2)C(=O)C2C(C(=O)O)C3C=CC21O3 (stereo not drawn)	0	-8	-4	-4	1	45*
SMILES	Wee1 stabilizer	FXIa inh 1536	thrombin 1536	FXIIa inh 1536	Platelet DG rel	KLK5 inh
COc1ccc(C(=O)N2CCC(=O)N(C(CO)Cc3ccccc3)CC2)cc1 (stereo not drawn)	-4	7	0	17	-12	-8
COc1ccc(-c2nn3cnnc3s2)cc1OC	1	12	45*	18	6	129*
CCOC(=O)c1c(NC(=O)CSc2nc3ccccc3s2)sc(C(C)=O)c1C	-2	9	5	17	-9	47*
CN(C)C(=O)NC(O)C(Cl)Cl (stereo not drawn)	-1	-1	1	6	0	3
Cc1nc2c3ccccc3nc(NNC(=O)CCC(=O)NC3CCCC3)n2n1	0	-3	5	9	4	50*
NC(=O)c1ccccc1N/C=C/C(=O)c1ccc(F)cc1	7	3	5	9	39	-11
Cc1nnc(SCC(=O)Nc2nc3c(s2)CC(C)CC3)s1 (stereo not drawn)	8.9*	-5	5	10	7	-19
CN1C(=O)CC(Sc2ccccc2C(=O)O)C1=O (stereo not drawn)	10*	8	1	11	12	-1
CC1Cn2c(nnc2-c2cc3ccccc3cc2O)S1 (stereo not drawn)	-3	1	3	21	3	44*
CC(/C=N/NC(=O)c1cc(-c2cccn2C)n[nH]1)=C\c1ccccc1	-1	53*	21	36	-1	57*
CCOC(=O)C1=C(C)OC(N)=C(C#N)C1c1cc(OC)c2c(c1)OCO2 (stereo not drawn)	2	-5	-7	0	4	-12
O=C(COc1ccc(F)cc1)NN1C(=O)CSC1=S	-2	-2	-6	10	-2	-8
Brc1cc2c(cc1/C=N/Nc1nc(N3CCCCC3)nc(N3CCCCC3)n1)OCO2	14*	-6	1	3	.	1
COc1cc(/C=N/NC(N)=O)c(Br)cc1OCC(=O)Nc1ccccc1C	2	2	0	14	80*	0
CC(=O)N1CCC(N(CCN2CCOCC2)C(=S)Nc2cc(C)ccc2C)CC1	-3	19	23	17	5	51*
CCCNC(=S)N1CCC(NC(=O)c2ccc(C)cc2)CC1	.	.	.	.	0	.
CCOc1ccc(CCNC(=O)CS(=O)Cc2nc(-c3ccc(OC)cc3)oc2C)cc1OCC (stereo not drawn)	.	.	.	.	-3	.
Cc1cc(C(=O)Nc2nc(C)c(C(=O)N(C)C)s2)ccc1[N+](=O)[O-]	3	15	43*	53*	-3	24
COc1ccc2nc(NC(=O)c3cccnc3SC)sc2c1	0	3	-3	10	5	-17
O=C(N/N=C/c1ccccc1OC(F)F)c1cc(-c2ccncc2)nc2ccccc12	11*	1	2	6	2	4
CN(C(=O)c1cc(S(=O)(=O)N2CCc3ccccc32)cn1C)C1CCCCC1	.	.	.	.	58*	.
CNC(=O)Nc1ccc(C2SCCS2)cc1	-1	-11	-3	7	4	-6
O=C(CC1C(=O)NCCN1Cc1c(F)cccc1Cl)NCCCOc1cccnc1 (stereo not drawn)	.	.	.	.	1	.
Nc1nc(F)nc2c1ncn2[C@@H]1O[C@H](CO)[C@@H](O)[C@@H]1O	0	4	3	9	2	-4
CC(=O)NC(C)(CC(=O)c1ccccc1)c1ccccc1 (stereo not drawn)	.	.	.	.	-12	.
O=C(CBr)N1CCc2ccccc2C(c2ccccc2)C1 (stereo not drawn)	1	2	-1	10	6	4
CSc1sc(-c2ccnc(=S)[nH]2)c(-c2ccccc2)c1C#N	9.8*	-1	0	3	0	-2
COc1ccccc1N(CC(=O)NCc1ccco1)C(=O)CCC(=O)Nc1ccccn1	.	.	.	.	12	.
CC(C)(C)C1C/C(=C/c2ccccn2)C(=O)/C(=C/c2ccccn2)C1 (stereo not drawn)	4	-4	-8	9	-3	-8
CN1CCN(C(=S)c2cn(Cc3ccc(F)cc3)c3ccccc23)CC1	9.2*	-3	-6	10	-7	-2
